The source made the active and inactive calls.
Legend:
[1] = target: T1, Adenosine receptor A1 (Homo sapiens) (UniProt P30542); test: Displacement of [3H]N6-R-phenylisopropyladenosine from human A1AR expressed in CHO cells at 10 uM after 60 mins by scintillation counting analysis; format: cell-based
T1 sequence (whole entry): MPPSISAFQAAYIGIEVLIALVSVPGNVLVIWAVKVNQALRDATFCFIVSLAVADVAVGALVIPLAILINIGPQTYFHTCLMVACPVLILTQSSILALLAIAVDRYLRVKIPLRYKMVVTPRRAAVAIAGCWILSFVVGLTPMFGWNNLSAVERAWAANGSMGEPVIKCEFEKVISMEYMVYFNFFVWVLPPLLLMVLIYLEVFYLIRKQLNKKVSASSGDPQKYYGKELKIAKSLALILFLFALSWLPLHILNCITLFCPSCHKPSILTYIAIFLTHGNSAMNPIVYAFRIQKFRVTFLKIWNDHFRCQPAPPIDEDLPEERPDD
Method in brief: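 Membranes from CHO cells stably expressing hA1AR, labelled with agonist [3H]N6-R-phenylisopropyladenosine. […] Compound stocks kept in DMSO at −80 °C; n = 3-4.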

Adenosine receptor A2a [2] = target: T2, Adenosine receptor A2a (Homo sapiens, UniProt P29274); test: Displacement of [3H]2-[p-(2-carboxyethyl)phenyl-ethylamino]-5'-N-ethylcarboxamido-adenosine from human A2aAR expressed in HEK293 cells after 60 mins by scintillation counting analysis; format: cell-based
Adenosine receptor A3 [3] = target: T3, Adenosine receptor A3 (Homo sapiens, UniProt P0DMS8); test: Displacement of [125I]N6-(4-amino-3-iodobenzyl)adenosine-5'-N-methyluronamide from human A3AR expressed in CHO cells after 60 mins by scintillation counting analysis; format: cell-based
T3 sequence (P0DMS8 whole entry): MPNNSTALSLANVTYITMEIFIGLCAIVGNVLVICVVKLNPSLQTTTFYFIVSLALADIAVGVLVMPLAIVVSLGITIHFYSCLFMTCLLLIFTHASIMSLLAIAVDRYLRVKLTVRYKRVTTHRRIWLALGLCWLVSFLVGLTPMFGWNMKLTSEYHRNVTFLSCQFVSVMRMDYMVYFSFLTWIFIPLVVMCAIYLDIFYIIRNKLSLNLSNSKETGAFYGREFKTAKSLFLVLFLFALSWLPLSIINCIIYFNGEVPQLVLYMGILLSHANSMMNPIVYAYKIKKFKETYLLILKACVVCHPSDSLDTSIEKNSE

Adenosine receptor A2a [4] = target: T2, Adenosine receptor A2a; test: Displacement of [3H]2-[p-(2-carboxyethyl)phenyl-ethylamino]-5'-N-ethylcarboxamido-adenosine from human A2aAR expressed in HEK293 cells at 10 uM after 60 mins by scintillation counting analysis; format: cell-based
Mus musculus = test: Reversal of pain in po dosed mouse chronic constriction injury model assessed as paw withdrawal threshold administered 7 days post injury measured after 1 hr; format: functional, organism-based
Method in brief: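 Mouse chronic constriction injury model of neuropathic pain; compound given orally (po); mechanoallodynia read out as paw withdrawal threshold followed over time after dosing.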

Adenosine receptor A1 = target: T4, Adenosine receptor A1 (Homo sapiens, UniProt P30542); test: Displacement of [3H]N6-R-phenylisopropyladenosine from human A1AR expressed in CHO cells after 60 mins by scintillation counting analysis; format: cell-based
T4 sequence (P30542 whole entry): T1 sequence (whole entry)

Adenosine receptor A3 [5] = target: T3, Adenosine receptor A3; test: Binding affinity to human A3AR

T2 sequence (P29274 whole entry): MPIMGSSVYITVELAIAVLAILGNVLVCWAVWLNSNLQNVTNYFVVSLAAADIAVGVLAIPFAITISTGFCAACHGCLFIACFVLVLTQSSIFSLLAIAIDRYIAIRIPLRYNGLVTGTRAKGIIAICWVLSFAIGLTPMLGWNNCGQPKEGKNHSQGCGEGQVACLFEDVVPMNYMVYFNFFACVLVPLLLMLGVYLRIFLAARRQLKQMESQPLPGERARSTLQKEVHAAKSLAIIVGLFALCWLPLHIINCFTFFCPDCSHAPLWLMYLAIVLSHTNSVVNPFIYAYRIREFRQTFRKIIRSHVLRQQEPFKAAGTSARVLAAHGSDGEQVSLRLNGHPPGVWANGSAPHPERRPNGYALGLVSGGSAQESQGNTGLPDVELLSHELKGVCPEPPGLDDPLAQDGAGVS

CNC(=O)[C@@]12C[C@@H]1[C@@H](n1cnc3c(N)nc(C#Cc4ccccc4)nc31)[C@H](O)[C@@H]2O
inhibition [1]: 28%
Ki (Adenosine receptor A2a [2]): 1200 nM
Ki (Adenosine receptor A3 [3]): 1.51 nM

CNC(=O)[C@@]12C[C@@H]1[C@@H](n1cnc3c(N[C@@H]4C[C@H]4c4ccc(F)c(F)c4)nc(C#Cc4ccccc4)nc31)[C@H](O)[C@@H]2O
inhibition [1]: 11%
inhibition (Adenosine receptor A2a [4]): 0%
Ki (Adenosine receptor A3 [3]): 16.9 nM

CNC(=O)[C@@]12C[C@@H]1[C@@H](n1cnc3c(N[C@H]4C[C@@H]4c4ccc(F)c(F)c4)nc(C#Cc4ccccc4)nc31)[C@H](O)[C@@H]2O
inhibition [1]: 16%
inhibition (Adenosine receptor A2a [4]): 0%
Ki (Adenosine receptor A3 [3]): 4.55 nM

CNC(=O)[C@@]12C[C@@H]1[C@@H](n1cnc3c(N[C@@H]4C[C@H]4c4ccc(F)c(F)c4)nc(C#Cc4ccccn4)nc31)[C@H](O)[C@@H]2O
inhibition [1]: 19%
inhibition (Adenosine receptor A2a [4]): 25%
Activity (Mus musculus): Active

CNC(=O)[C@@]12C[C@@H]1[C@@H](n1cnc3c(N[C@H]4C[C@@H]4c4ccc(F)c(F)c4)nc(C#Cc4ccccn4)nc31)[C@H](O)[C@@H]2O
inhibition [1]: 26%
inhibition (Adenosine receptor A2a [4]): 41%

OC[C@H]1O[C@@H](n2cnc3c(NC4CC4c4ccccc4)nc(C#Cc4ccccc4)nc32)[C@H](O)[C@@H]1O (mixture of isomers)
Ki (Adenosine receptor A1): 124 nM

O=[N+]([O-])c1cccc(C2CC2Nc2nc(C#Cc3ccccc3)nc3c2ncn3[C@@H]2O[C@H](CO)[C@@H](O)[C@H]2O)c1 (mixture of isomers)
Ki (Adenosine receptor A3 [5]): 11.2 nM

CNC(=O)[C@@]12C[C@@H]1[C@@H](n1cnc3c(NC4CC4c4ccc(F)c(F)c4)nc(C#Cc4ccccc4)nc31)[C@H](O)[C@@H]2O (mixture of isomers)
inhibition [1]: 11%
inhibition (Adenosine receptor A2a [4]): 6%

CNC(=O)[C@@]12C[C@@H]1[C@@H](n1cnc3c(NC4CC4c4cccc(Br)c4)nc(C#Cc4ccccc4)nc31)[C@H](O)[C@@H]2O (mixture of isomers)
inhibition [1]: 17%
inhibition (Adenosine receptor A2a [4]): 32%

CNC(=O)[C@@]12C[C@@H]1[C@@H](n1cnc3c(NC4CC4c4cccc(C)c4)nc(C#Cc4ccccc4)nc31)[C@H](O)[C@@H]2O (mixture of isomers)
inhibition [1]: 8%
inhibition (Adenosine receptor A2a [4]): 53%

CNC(=O)[C@@]12C[C@@H]1[C@@H](n1cnc3c(NC4CC4c4cccc(Cl)c4)nc(C#Cc4ccccc4)nc31)[C@H](O)[C@@H]2O (mixture of isomers)
inhibition [1]: 6%
inhibition (Adenosine receptor A2a [4]): 39%

CNC(=O)[C@@]12C[C@@H]1[C@@H](n1cnc3c(NC4CC4c4cccc(F)c4)nc(C#Cc4ccccc4)nc31)[C@H](O)[C@@H]2O (mixture of isomers)
inhibition [1]: 18%
inhibition (Adenosine receptor A2a [4]): 0%

CNC(=O)[C@@]12C[C@@H]1[C@@H](n1cnc3c(NC4CC4c4ccccc4)nc(C#Cc4ccccc4)nc31)[C@H](O)[C@@H]2O (mixture of isomers)
inhibition [1]: 2%
inhibition (Adenosine receptor A2a [4]): 43%

Reference: ChEMBL document CHEMBL3352566 (Bioorg Med Chem Lett, 2014)
